Compound activity (PubChem)
RGS4 pot: potentiators or activators of RGS4; HEK293 M3R/inducible RGS4, carbachol calcium flux Fluo4; active compounds read low; B-score at 10 µM; 310,000 compounds, 0.92% hits; AID 463111;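 active = B-score of the integrated calcium signal more than 4 SD below the library mean, with starting fluorescence not abnormally high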;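 also: negative B-score means reduced calcium response which marks RGS4 activation or potentiation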
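System: HEK293 FlpIn-TREx cells, stable M3R, doxycycline-inducible RGS4. Timing: overnight RGS4 induction, 30 min dye load 37 °C, 20 min compound RT. Also added: carbachol, ECmax concentration. Measured by: Fluo4 fluorescence kinetic imaging of calcium. Evaluation: integrated calcium ratio converted to B score.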
MrgX1 antagonist: blocks BAM8-22 activation of human MrgX1 receptor; B-score at 10 µM; Q96LB2; 310,000 compounds, 1.3% hits; MRGX1-HEK293 calcium flux, Fluo-4, BAM8-22 antagonism; active compounds read low;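 active = calcium-response B-score plate-corrected more than 3 library SD below zero, starting fluorescence within 5 deviations, no agonist response on first addition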;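 also: peak minus trough fluorescence over baseline after final BAM8-22 challenge near maximal dose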
Target sequence (Q96LB2 whole entry, looked up): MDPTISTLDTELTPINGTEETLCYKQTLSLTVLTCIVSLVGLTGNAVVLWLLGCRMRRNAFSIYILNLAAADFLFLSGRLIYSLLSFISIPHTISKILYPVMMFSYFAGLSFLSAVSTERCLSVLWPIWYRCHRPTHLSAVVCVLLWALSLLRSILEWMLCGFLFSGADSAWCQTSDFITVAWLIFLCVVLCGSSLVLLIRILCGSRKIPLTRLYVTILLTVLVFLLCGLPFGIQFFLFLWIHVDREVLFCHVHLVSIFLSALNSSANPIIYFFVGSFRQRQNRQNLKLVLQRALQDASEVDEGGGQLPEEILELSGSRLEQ
MrgX1 agonist: human MrgX1 receptor agonism, primary screen. Q96LB2. B-score at 10 µM. MrgX1-HEK293 cells, Fluo-4 calcium fluorescence, agonist mode; active compounds read high. 310,000 compounds, 0.44% hits. AID 588627;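 active = calcium response B-score plate-corrected fluorescence ratio at least 3 library SD, with starting fluorescence B-score inside 5 SD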
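Material: HEK293 cells stably expressing human MrgX1 receptor | Quantity: 15,000 cells per well | Times: Cells plated overnight, dye loaded 0.5 h 37 °C, 0.5 h room temperature | Measured by: Kinetic Fluo-4 NW fluorescence of intracellular calcium | Control set: Positive and negative controls per plate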
MrgX1 PAM: allosterically activates human MrgX1 receptor signaling; MrgX1-HEK293, Fluo-4 calcium flux, FDSS; active compounds read high; B-score at 10 µM; 310,000 compounds, 0.63% hits; AID 588675;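 active = plate-corrected calcium response at least 3 library SD above typical, normal starting fluorescence, not activating the receptor alone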;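 also: compound read alongside a low EC10 to EC30 dose of BAM8-22 agonist; peak minus trough fluorescence over baseline measured at the second addition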
RGS4 inh: inhibitors of human RGS4. P49798. HEK293 M3R/RGS4 inducible, Fluo-4 calcium flux; active compounds read high; triggered by carbachol at its EC20. B-score at 10 µM. 310,000 compounds, 0.45% hits. AID 463165;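 active = B-score, a plate-corrected calcium signal, over three deviations above library mean, with baseline fluorescence within five deviations of library mean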;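 also: RGS4 expression induced by doxycycline in cells with stable M3 receptor; B-score is computed from the integrated fluorescence ratio over baseline after carbachol; higher B-score means a larger calcium signal and so more RGS4 inhibition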
Target sequence (P49798 whole entry, looked up): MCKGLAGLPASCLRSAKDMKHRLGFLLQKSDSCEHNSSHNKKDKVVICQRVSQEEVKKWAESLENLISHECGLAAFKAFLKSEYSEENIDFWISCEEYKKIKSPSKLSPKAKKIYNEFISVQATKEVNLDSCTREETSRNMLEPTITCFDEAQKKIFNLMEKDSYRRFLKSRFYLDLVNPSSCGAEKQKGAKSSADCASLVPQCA
MrgX1 allo conf: confirmation of human MrgX1 receptor positive allosteric modulators. shares compounds with MrgX1 PAM. MrgX1-HEK293, Fluo-4 calcium fluorescence, FDSS. activation (ratio percentage), % at 10 µM. 1,200 compounds, 13% hits;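 active = ratio at least 3 SD above the weak peptide control, stable starting fluorescence, no direct agonism earlier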;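 also: compound followed by low BAM8-22 agonist challenge near EC20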
MrgX1 antag conf: reconfirmed antagonist of human MrgX1 receptor signaling; MrgX1-HEK293, BAM8-22 calcium flux, Fluo-4; active compounds read low; 2,300 compounds, 19% hits; AID 602420; shares compounds with MrgX1 antagonist; remaining BAM8-22 calcium response % of control (active compounds read low), % at 10 µM;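 active = remaining agonist calcium response no higher than 100% minus 3 SD of agonist-only control wells, with starting fluorescence near control levels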;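 also: agonist BAM8-22 given at a near maximal EC90 to ECmax level; peak minus minimum fluorescence divided by baseline after agonist addition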
HEK293 Ca flux: counter-screen for MrgX1 antagonists: effect in parental HEK293 cells. AID 624111. Fluo-4 calcium fluorescence, FDSS. shares compounds with MrgX1 antagonist. fluorescence ratio F(max-min)/F0 at 10 µM. 4,000 compounds, 2% hits;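 active = duplicate-averaged calcium fluorescence ratio at least three times the standard deviation of buffer wells, a nonspecific response in parental cells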
HEK293 Ca counter: MrgX1 allosteric activator counter-screen hit in parental HEK293 cells | shares compounds with MrgX1 antagonist | parental HEK293 calcium flux, Fluo-4 fluorescence ratio; active compounds read high | fluorescence ratio F(max-min)/F0 at 10 µM | 4,000 compounds, 0.4% hits;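 active = calcium fluorescence ratio, averaged over duplicates, at least 3 SD of the buffer-well ratio, meaning a nonspecific response in receptor-free cells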;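 also: untransfected parental HEK293 lacking MrgX1 used as counterscreen for MrgX1 allosteric activators; fluorescence change taken during the second addition on a kinetic imager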
HEK293 Ca cntr2: MrgX1 activator counter-screen hit in parental HEK293 cells | shares compounds with MrgX1 antagonist | Fluo-4 calcium fluorescence (FDSS); active compounds read high | fluorescence ratio F(max-min)/F0 at 10 µM | 4,000 compounds, 8.7% hits | AID 624115;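 active = calcium fluorescence ratio at least three times the spread of buffer wells, meaning a non-specific response in parental cells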
Active calls of the source: *; i = inactive; . = not tested or not shown. Most compounds without a hit are left out; they make up all but 3.5% or so of the library.

SMILES	RGS4 pot	MrgX1 antagonist	MrgX1 agonist	MrgX1 PAM	RGS4 inh	MrgX1 allo conf	HEK293 Ca flux	HEK293 Ca counter	HEK293 Ca cntr2	others
Cc1ccncc1C(N)=O	i	i	i	8.1*	i	i	i	i	i
Cc1cc(NC2CCCC2)n2ncc(-c3ccccc3)c2n1	i	i	i	i	i	.	.	.	.
CC(=O)c1cccc(NC(=O)COC(=O)[C@@H](NC(=O)OCc2ccccc2)C(C)C)c1	i	i	i	i	i	.	.	.	.
c1ccc(-c2nc3c(ccc4ccccc43)[nH]2)nc1	i	i	i	6.8*	i	i	i	i	i
COc1ccccc1C(=O)NCCNc1ccc([N+](=O)[O-])cc1Cl	i	i	i	i	i	.	.	.	.
Cc1ccccc1-n1c(SCC(=O)N(C)C2CCS(=O)(=O)C2)nc2ccccc2c1=O (stereo not drawn)	i	i	i	14*	i	i	i	i	i
c1cc2c3c(cccc3c1)NC1(CCCCCC1)N2	i	i	i	i	i	.	.	.	.
CCOC(=O)c1nn(-c2ccc(F)cc2)cc1O	i	i	i	8.4*	i	i	i	i	i
CCCCOc1ccc(C(=O)CCN2CCCCC2)cc1	i	i	i	7.1*	i	i	i	i	i
Cc1cc(N2CCN(C)CC2)nc2ccc(NC(=S)N3CCC4(CC3)OCCO4)cc12	i	i	i	7.4*	i	i	i	i	i
Cc1ccc2c(c1)N(C(=O)CCC(=O)NCCCN1CCC(Cc3ccccc3)CC1)CCO2	i	i	i	i	i	.	.	.	.
c1cnc2c(Oc3ncnc4sccc34)cccc2c1	i	i	i	i	i	.	.	.	.
Cc1ccc(OCc2n[nH]c(=S)n2-c2ccc(Br)cc2)cc1	i	i	i	7.6*	i	i	i	i	i
Cc1csc(NC(=O)c2ccc(Cn3nc(C)c(Br)c3C)o2)n1	i	-4.8*	i	i	i	.	i	i	i	MrgX1 antag conf=74%*
COc1cc2ccccc2cc1C(=O)Nc1nccs1	i	-4.6*	i	i	i	.	i	i	i	MrgX1 antag conf=i
CC12COC3(C(=O)Nc4ccc(F)cc4)CC1CCC32C (stereo not drawn)	i	i	i	11*	i	i	i	i	i
COc1cccc(CNc2ccc([N+](=O)[O-])cc2Cl)c1O	i	i	i	25*	i	13%*	i	i	i
Cc1cc(Br)c(NC(=O)CN2CCCC2)c(Br)c1	i	.	.	.	i	.	.	.	.
COC(=O)C1Cc2ccccc2CN1C(=O)CCl (stereo not drawn)	i	i	i	8.1*	i	i	i	i	i
O=C(O)/C=C/C(=O)Nc1ccc(C2(c3ccc(NC(=O)/C=C/C(=O)O)cc3)c3ccccc3-c3ccccc32)cc1	i	i	i	i	i	.	.	.	.
COc1ccc(C(=O)Nc2ccnn2C2CCN(C(=O)c3cc(C)on3)CC2)cc1	i	i	i	i	i	.	.	.	.
COc1ccc(N(C(=O)COc2cccc(C)c2)S(=O)(=O)c2ccc(C)cc2)cc1	i	i	i	18*	i	i	i	i	i
